Assay results reported in ChEMBL document CHEMBL4673248, “Discovery and Characterization of BAY 1214784, an Orally Available Spiroindoline Derivative Acting as a Potent and Selective Antagonist of the Human Gonadotropin-Releasing Hormone Receptor as Proven in a First-In-Human Study in Postmenopausal Women” (J Med Chem, 2020).

Legend:
[1] = molecular target: T1, Gonadotropin-releasing hormone receptor (Homo sapiens, UniProt P30968); test: Antagonist activity at human GnRH receptor expressed in CHO-K1 cells assessed as inhibition of buserelin-induced response preincubated for 20 mins followed by buserelin addition and measured after 60 mins by TR-FRET assay; type: cell-based
T1 sequence (P30968 whole entry): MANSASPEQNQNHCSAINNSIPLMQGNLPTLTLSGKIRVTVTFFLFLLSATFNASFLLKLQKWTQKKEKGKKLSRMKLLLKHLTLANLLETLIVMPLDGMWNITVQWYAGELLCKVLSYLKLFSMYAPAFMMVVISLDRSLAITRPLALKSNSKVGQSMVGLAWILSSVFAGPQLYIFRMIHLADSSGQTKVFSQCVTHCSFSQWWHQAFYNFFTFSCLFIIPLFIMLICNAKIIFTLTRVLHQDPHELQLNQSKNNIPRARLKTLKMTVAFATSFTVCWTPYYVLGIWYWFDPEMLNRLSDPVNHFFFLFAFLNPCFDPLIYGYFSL

[2] = molecular target: T2, Gonadotropin-releasing hormone receptor (Rattus norvegicus, UniProt P30969); test: Antagonist activity at rat GnRH receptor expressed in CHO-K1 cells assessed as inhibition of LHRH-induced response preincubated for 20 mins followed by LHRH addition and measured after 60 mins by TR-FRET assay; type: cell-based
T2 sequence (P30969 whole entry): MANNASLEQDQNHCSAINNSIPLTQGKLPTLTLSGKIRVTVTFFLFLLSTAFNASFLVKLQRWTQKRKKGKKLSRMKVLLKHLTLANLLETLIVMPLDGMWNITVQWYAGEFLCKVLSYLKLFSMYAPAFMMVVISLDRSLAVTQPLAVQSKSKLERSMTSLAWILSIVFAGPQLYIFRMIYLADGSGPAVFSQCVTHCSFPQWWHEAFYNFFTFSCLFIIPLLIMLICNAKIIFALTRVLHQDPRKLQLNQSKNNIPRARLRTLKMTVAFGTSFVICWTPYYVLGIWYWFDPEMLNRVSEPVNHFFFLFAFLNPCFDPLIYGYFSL
How it was run: (§1)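 Frozen rat-receptor cells: thawed, seeded overnight in serum-containing Ham's F12, Accutase-harvested, resuspended in serum-free medium with IP1-d2, 1 h at 37 °C. 1.0 × 10^4 cells/well, 20 min compound preincubation at rt, then 1× EC80 LHRH or buserelin in HEPES stimulation buffer pH 7.4 for 60 min at 37 °C. Tb-anti-IP1 lysis (1:38), HTRF read 60 min later.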

[3] = molecular target: T1, Gonadotropin-releasing hormone receptor; test: Antagonist activity at human GnRH receptor expressed in CHO-K1 cells assessed as inhibition of LHRH-induced response preincubated for 20 mins followed by LHRH addition and measured after 60 mins by TR-FRET assay; type: cell-based
[4] = Oral bioavailability in Wistar rat at 2 mg/kg by LC-MS/MS analysis; type: ADME, organism-based; conditions: in vivo
[5] = Clearance in Wistar rat at 0.5 mg/kg, iv by LC-MS/MS analysis; type: ADME, organism-based; conditions: in vivo
[6] = Intrinsic clearance in Han Wistar rat hepatocytes at 1 uM measured up to 90 mins by LC/MS/MS analysis; type: ADME, cell-based, Hepatocyte; conditions: for CLint scaled at 1 µM: Han Wistar, read-out: CLH (converted)
[7] = molecular target: T2, Gonadotropin-releasing hormone receptor; test: Antagonist activity at rat GnRH receptor expressed in CHO-K1 cells assessed as inhibition of buserelin-induced response preincubated for 20 mins followed by buserelin addition and measured after 60 mins by TR-FRET assay; type: cell-based; how it was run: as §1
[8] = Lipophilicity, log D of the compound in pH 7.5 MeCN/H2O solution by reversed-phase HPLC analysis; type: physicochemical
How it was run: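 Indirect reversed-phase HPLC at pH 7.5, calibrated with n-alkan-2-ones C3–C16. Compounds applied as 0.67 mM DMSO stocks in MeCN/H2O (1:1).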

| IC50 [1] [nM] | IC50 [3] [nM] | SMILES | also measured |
| --- | --- | --- | --- |
| ≥ 20000 | ≥ 20000 | COc1ccc(S(=O)(=O)N2c3ccc(C(=O)NCc4ccccc4Cl)cc3C3(CCN(C(C)=O)CC3)C2C)cc1 (stereo in doubt; form 1) | IC50 [2]: ≥ 20000 nM |
| 28 | 15 | COc1ccc(S(=O)(=O)N2c3ccc(C(=O)NCc4ccccc4Cl)cc3C3(CCN(C(C)=O)CC3)C2C)cc1 (stereo in doubt; form 3) | bioavailability [4]: 1.3%; CL ([5]; 0.5 mg/kg): 31.7 mL/min/kg; CLH ([6]; 1.5 h, 1 µM): 20 mL/min/kg |
| 44 | 20 | O=C(NCc1ncc(C(F)(F)F)cc1Cl)c1ccc2c(c1)C1(CCS(=O)(=O)CC1)C(C1CC1)N2S(=O)(=O)c1ccc(F)cc1 (racemic) | – |
| 26 | 13 | N=S1(=O)CCC2(CC1)c1cc(NC(=O)c3cccnc3)ccc1N(S(=O)(=O)c1ccc(F)cc1)C2C1CC1 (stereo in doubt; form 2) | – |
| 144 | 65 | O=C(NCc1ncc(F)cc1Cl)c1ccc2c(c1)C1(CCS(=O)(=O)CC1)C(C1CC1)N2S(=O)(=O)c1ccc(F)cc1 (racemic) | – |
| 18200 | 12800 | CC(=O)N1CCC2(CC1)c1cc(C(=O)NCc3ccccc3Cl)ccc1N(Cc1ccc(F)cc1)C2C (racemic) | – |
| 553 | 208 | CC(=O)N1CCC2(CC1)c1cc(C(=O)NCc3ccccc3)ccc1N(S(=O)(=O)c1ccc(F)cc1)C2C1CC1 (racemic) | – |
| ≥ 20000 | ≥ 20000 | COc1ccc(S(=O)(=O)N2c3ccc(C(=O)NCc4ccccc4Cl)cc3C(C)(C)C2C)cc1 (stereo in doubt; form 2) | IC50 [7]: ≥ 20000 nM; IC50 [2]: ≥ 20000 nM |
| > 20000 | > 20000 | CC(=O)N1CCC2(CC1)c1cc(C(=O)NCc3ccccc3Cl)ccc1N(S(=O)(=O)c1ccc(F)cc1)C2C (stereo in doubt; form 1) | – |
| 246 | 84 | O=C(NCc1ncc(C(F)(F)F)cc1F)c1ccc2c(c1)C1(CCS(=O)(=O)CC1)C(C1CC1)N2S(=O)(=O)c1ccc(F)cc1 (racemic) | – |
| 58.5 | 32 | N=S1(=O)CCC2(CC1)c1cc(NC(=O)c3cccnc3)ccc1N(S(=O)(=O)c1ccc(F)cc1)C2C1CC1 (stereo in doubt; form 1) | – |
| 18100 | 10100 | CC(=O)N1CCC2(CC1)c1cc(C(=O)NCc3ccccc3Cl)ccc1N(S(C)(=O)=O)C2C (racemic) | – |
| 222 | 90 | O=C(NCc1ncccc1Cl)c1ccc2c(c1)C1(CCS(=O)(=O)CC1)C(C1CC1)N2S(=O)(=O)c1ccc(F)cc1 (racemic) | – |
| 6620 | 365 | COc1ccc(S(=O)(=O)N2c3ccc(C(=O)NCc4ccccc4Cl)cc3C(C)(C)C2C)cc1 (racemic) | IC50 [7]: 4870 nM; IC50 [2]: 1420 nM |
| 140 | 53 | CC1N(S(=O)(=O)c2ccc(F)cc2)c2ccc(NC(=O)c3cccnc3)cc2C12CCOCC2 (racemic) | – |
| 90 | 87 | CC(=O)N1CCC2(CC1)c1cc(C(=O)NCc3ccccc3Cl)ccc1N(S(=O)(=O)c1ccc(F)cc1)C2C (racemic) | chromatographic logD [8]: 3.25 |
| 132 | 48 | O=C(Nc1ccc2c(c1)C1(CCSCC1)C(C1CC1)N2S(=O)(=O)c1ccc(F)cc1)c1cccnc1 (racemic) | – |
| 1150 | 584 | CC(=O)N1CCC2(CC1)c1cc(C(=O)NCc3ccccc3Cl)ccc1N(S(=O)(=O)c1ccc(F)cc1)C2CCO (racemic) | – |
| 92 | 56 | CC(=O)N1CCC2(CC1)c1cc(C(=O)NC3(c4ccc(Cl)cc4)CC3)ccc1N(S(=O)(=O)c1ccc(F)cc1)C2C1CC1 (racemic) | – |
| 228 | 78 | O=C(Nc1ccc2c(c1)C1(CCC(O)(C(F)(F)F)CC1)C(C1CC1)N2S(=O)(=O)c1ccc(F)cc1)c1cccnc1 (stereo unspecified) | – |

| IC50 [1] [nM] | IC50 [3] [nM] | SMILES | also measured |
| --- | --- | --- | --- |
| 22 | 10 | C=CCC1N(S(=O)(=O)c2ccc(F)cc2)c2ccc(C(=O)NCc3ccccc3Cl)cc2C12CCN(C(C)=O)CC2 (racemic) | – |
| 47 | 24 | CC(=O)N1CCC2(CC1)c1cc(C(=O)NCc3ccccc3Cl)ccc1N(S(=O)(=O)c1ccc(F)cc1)C2C1CC1 (racemic) | – |
| 1410 | 3060 | CC1N(S(=O)(=O)c2ccccc2)c2ccc(C(=O)NCc3ccccc3Cl)cc2C1(C)C (racemic) | IC50 [7]: 4840 nM |
| 131 | 53 | CC(=O)N1CCC2(CC1)c1cc(C(=O)NCc3ccccc3Cl)ccc1N(S(=O)(=O)c1ccccc1)C2C (racemic) | – |
| 2430 | – | O=C(NCc1ncc(C(F)(F)F)cc1Cl)c1ccc2c(c1)C1(CCS(=O)(=O)CC1)C(C1CC1)N2S(=O)(=O)c1ccc(F)cc1 (stereo in doubt) | – |
| 77 | 38 | CC(=O)N1CCC2(CC1)c1cc(C(=O)NCc3ccc(F)cc3Cl)ccc1N(S(=O)(=O)c1ccc(F)cc1)C2C1CC1 (racemic) | – |
| 1770 | 420 | CC(=O)N1CCC2(CC1)CN(S(=O)(=O)c1ccc(F)cc1)c1ccc(C(=O)NCc3ccccc3Cl)cc12 | – |
| 1530 | 568 | COc1ccc(S(=O)(=O)N2c3ccc(C(=O)NCc4ccccc4Cl)cc3C(C)(C)C2C)cc1 (stereo in doubt; form 1) | IC50 [7]: 1110 nM; IC50 [2]: 726 nM |
| 1500 | 570 | COc1ccc(S(=O)(=O)N2c3ccc(C(=O)NCc4ccccc4Cl)cc3C(C)(C)C2C)cc1 (stereo in doubt; 1a) | IC50 [7]: 1100 nM; IC50 [2]: 730 nM; chromatographic logD [8]: 3.8; CLint scaled at 1 µM [6]: 51.7 mL/min/kg |
| 61 | 26 | O=C(Nc1ccc2c(c1)C1(CCC(O)CC1)C(C1CC1)N2S(=O)(=O)c1ccc(F)cc1)c1cccnc1 (stereo unspecified) | – |
| 45 | 20 | O=C(Nc1ccc2c(c1)C1(CCS(=O)(=O)CC1)C(C1CC1)N2S(=O)(=O)c1ccc(F)cc1)c1cccnc1 (stereo unspecified) | – |
| 35 | 53.5 | CC(=O)N1CCC2(CC1)c1cc(C(=O)NCc3ncccc3Cl)ccc1N(S(=O)(=O)c1ccc(F)cc1)C2C (single isomer, unassigned) | bioavailability [4]: 18%; clearance ([5]; Wistar): 28.3 mL/min/kg; CLint scaled at 1 µM [6]: 11.7 mL/min/kg |
| > 20000 | 18000 | CC(=O)N1CCC2(CC1)c1cc(C(=O)NCc3ccccc3Cl)ccc1N(C(=O)c1ccc(F)cc1)C2C (racemic) | – |
| 13800 | > 20000 | CC(=O)N1CCC2(CC1)c1cc(C(=O)NCc3ccccc3Cl)ccc1N(S(=O)(=O)c1ccc(C(F)(F)F)cc1)C2C (racemic) | – |
| – | 21 | CC(=O)N1CCC2(CC1)c1cc(C(=O)NCc3ccccc3Cl)ccc1N(S(=O)(=O)c1ccc(F)cc1)C2C (stereo in doubt; form 2) | – |
| 1050 | 162 | CC(=O)N1CCC2(CC1)c1cc(C(=O)NC3(c4ccccc4Cl)CC3)ccc1N(S(=O)(=O)c1ccc(F)cc1)C2C1CC1 (racemic) | – |
| 921 | 245 | O=C(NCc1ccccn1)c1ccc2c(c1)C1(CCS(=O)(=O)CC1)C(C1CC1)N2S(=O)(=O)c1ccc(F)cc1 (racemic) | – |
| 415 | 159 | O=C(NCc1ccc(C(F)(F)F)cn1)c1ccc2c(c1)C1(CCS(=O)(=O)CC1)C(C1CC1)N2S(=O)(=O)c1ccc(F)cc1 (racemic) | – |
| 36 | 18 | O=C(Nc1ccc2c(c1)C1(CC[S+]([O-])CC1)C(C1CC1)N2S(=O)(=O)c1ccc(F)cc1)c1cccnc1 (stereo unspecified) | – |
| 269 | 139 | CC(=O)N1CCC2(CC1)c1cc(C(=O)NCc3ccccc3Cl)ccc1N(S(=O)(=O)c1cccnc1)C2C (racemic) | – |

| SMILES | IC50 [1] [nM] | IC50 [3] [nM] | also measured |
| --- | --- | --- | --- |
| CC(=O)N1CCC2(CC1)c1cc(NC(=O)c3cccc(F)c3)ccc1N(S(=O)(=O)c1ccc(F)cc1)C2C1CC1 (racemic) | 18 | 10 | – |
| CC(=O)N1CCC2(CC1)c1cc(NC(=O)c3cccnc3)ccc1N(S(=O)(=O)c1ccc(F)cc1)C2C1CC1 (racemic) | 68 | 34 | – |
